What all share (assay type): functional
Common to all, as to conditions: Homo sapiens

One assay has as its system COLO 205. Briefly: Tested in vitro for cytotoxicity in COLO 205 cell lines. In short, it runs like this:
(§1)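 Compounds dissolved in DMSO, then diluted 500-fold into aqueous medium. The resulting aqueous solutions or suspensions were added to the cultured human tumour cell lines, and the cells were exposed for 48 h. Growth was read colorimetrically in one of two ways: a metabolic assay in which viable cells reduce a tetrazolium salt to a formazan dye, or a protein stain for total cellular protein.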

A further assay concerns A549. In words: Tested in vitro for cytotoxicity in A549/ATCC cell lines. An outline of the steps:
as §1

The test system of a further assay is Malme-3M. Briefly: Tested in vitro for cytotoxicity in MALME-3M. In short, it runs like this:
as §1

The subject of a further assay is SF-268. In words: Tested in vitro for cytotoxicity in SF-268 cell lines. An outline of the steps: as §1
Another assay deals with CCRF-CEM. Briefly: Tested in vitro for cytotoxicity in CCRF-CEM cell lines. In short, it runs like this:
as §1

The subject of another assay is CAKI-1. In words: Tested in vitro for cytotoxicity in CAKI-1 cell lines. An outline of the steps:
as §1

For a further assay, the system named is IGROV-1. In words: Tested in vitro for cytotoxicity in IGROV1 cell lines. In short, it runs like this: as §1
The subject of the next assay is DMS-114. Briefly: Tested in vitro for cytotoxicity in DMS114 cell lines. An outline of the steps:
as §1

In the case of `CSC[n+]1ccc2c(C)c3[nH]c4ccccc4c3c(C)c2c1`, the GI50 in the assay with COLO 205 is 2.48 µM; in the assay on A549 it was 5.23 µM; in the assay on Malme-3M it was 1.99 µM; with SF-268, 0.726 µM; with CCRF-CEM, 5.02 µM; with CAKI-1, 19.6 µM. For the same compound, the GI50 in the assay on IGROV-1 was found to be 18.2 µM; in the assay on DMS-114, 2.67 µM.
As to `Cc1c2cc[n+](CC#N)cc2c(C)c2c1[nH]c1ccccc12`, the GI50 was 34.6 µM in the assay with COLO 205; 97.5 µM in the assay with A549; 27.2 µM with Malme-3M; 13 µM in the assay on SF-268; 100 µM with CCRF-CEM; greater than 100 µM in the assay with CAKI-1. Besides, the figures for the GI50 in the assay with IGROV-1 and with DMS-114 were 35.6 µM and 44.7 µM, respectively.
For the compound `COC[n+]1ccc2c(C)c3[nH]c4ccc(OC)cc4c3c(C)c2c1`, the GI50 in the assay on COLO 205 was determined as 2.68 µM; with A549 it was 13.7 µM; with Malme-3M, 1.92 µM; with SF-268 it was 0.818 µM; in the assay with CCRF-CEM, 6.86 µM; with CAKI-1 it was 20.2 µM. Moreover, the 50% growth inhibitory concentration (GI50) in the assay with IGROV-1 was 27.8 µM; in the assay on DMS-114 it was 1.32 µM.
As for `COC(=O)C[n+]1ccc2c(C)c3[nH]c4ccccc4c3c(C)c2c1`, the GI50 was greater than 100 µM in the assay with COLO 205; greater than 100 µM in the assay on A549; greater than 100 µM in the assay on Malme-3M; 12.8 µM in the assay with SF-268; greater than 100 µM in the assay with CCRF-CEM; greater than 100 µM in the assay with IGROV-1. For the same compound, the GI50 with DMS-114 is greater than 100 µM.
Take `CC(=O)O[C@@H]1[C@@H](OC(C)=O)[C@@H](N2C=Cc3c(c(C)c4c([nH]c5ccccc54)c3C)C2)OC[C@@H]1OC(C)=O`: the GI50 with COLO 205 was 36.7 µM; in the assay on A549 it was 64 µM; in the assay on Malme-3M, 30.2 µM; in the assay with SF-268, 31 µM; in the assay with CCRF-CEM, 29 µM; in the assay with CAKI-1, greater than 100 µM. For the same compound, the GI50 with IGROV-1 was found to be 24.1 µM; in the assay on DMS-114, 15.6 µM.
`Cc1ccc2[nH]c3c(C)c4c(c(C)c3c2c1)CN(C)C=C4`: the GI50 with COLO 205 turned out to be 0.306 µM; in the assay with A549, 0.38 µM; in the assay on Malme-3M, 1.72 µM; in the assay with SF-268 it was 0.395 µM; with CCRF-CEM it was 2.34 µM; in the assay with CAKI-1, 1.21 µM. Moreover, the GI50 with IGROV-1 was 0.774 µM; in the assay on DMS-114, 0.438 µM.
Regarding `Cc1c2ccncc2c(C)c2c1[nH]c1ccccc12` [ELLIPTECINE], the GI50 is 0.588 µM in the assay on COLO 205; 0.41 µM with A549; 2.52 µM with Malme-3M; 0.816 µM with SF-268; 0.415 µM in the assay with CCRF-CEM; 1.01 µM in the assay with CAKI-1. The GI50 in the assay on IGROV-1 stood at 0.862 µM; with DMS-114, 0.552 µM.
On to `Cc1c2cc[n+](C[S+](C)[O-])cc2c(C)c2c1[nH]c1ccccc12` (stereo not drawn), for which the GI50 in the assay on COLO 205 worked out at 31 µM; in the assay with A549, 71 µM; in the assay on SF-268, 2.46 µM; in the assay on CCRF-CEM, 40.6 µM; in the assay with CAKI-1, 35.8 µM; with IGROV-1, 29.5 µM. Also, growth in the assay with DMS-114 was halved (GI50) at 6.6 µM.
Turning to `COCN1C=Cc2c(c(C)c3c([nH]c4ccccc43)c2C)C1`, the GI50 in the assay with COLO 205 worked out at 8.68 µM; in the assay with A549, 5.06 µM; with Malme-3M, 8.87 µM; in the assay with SF-268 it was 8.02 µM; in the assay on CCRF-CEM it was 4.98 µM; with CAKI-1, 11.1 µM. Further, the GI50 in the assay with IGROV-1 amounted to 5.88 µM; in the assay on DMS-114 it was 10.4 µM.
As to `COC[n+]1ccc2c(C)c3[nH]c4ccccc4c3c(C)c2c1`, the GI50 is 4.7 µM with COLO 205; 1.79 µM in the assay with A549; 0.647 µM in the assay with Malme-3M; 0.679 µM with SF-268; 14.6 µM in the assay with CCRF-CEM; 19.2 µM with CAKI-1. Also, the results for the GI50 in the assay with IGROV-1 and in the assay with DMS-114 were 9.2 µM and 2.28 µM, respectively.
On to `COc1ccc2[nH]c3c(C)c4c(c(C)c3c2c1)CN(C)C=C4C=O`, for which the 50% growth inhibitory concentration (GI50) in the assay with COLO 205 amounted to 16.2 µM; in the assay with A549 it was 75.7 µM; in the assay with Malme-3M, 40 µM; with SF-268, 1.12 µM; with CCRF-CEM, 60.4 µM; with CAKI-1 it was 73.2 µM. Moreover, the concentration for 50% growth inhibition (GI50) in the assay with IGROV-1 worked out at 31.2 µM; in the assay with DMS-114 it was 2.5 µM.
As to `Cc1c2cc[n+](CC(=O)O)cc2c(C)c2c1[nH]c1ccccc12`, the 50% growth inhibitory concentration (GI50) in the assay on COLO 205 is greater than 100 µM; with A549, 77.3 µM; in the assay on Malme-3M, 26.3 µM; in the assay on SF-268 it was 97.1 µM; with CCRF-CEM it was greater than 100 µM; in the assay on IGROV-1, greater than 100 µM. Besides, the GI50 with DMS-114 was determined as 76.8 µM.

The term GI50 denotes the concentration at which growth is held to half of that of the control.

For the origin of these results see ChEMBL document CHEMBL1127574, “Design and synthesis of ellipticinium salts and 1,2-dihydroellipticines with high selectivities against human CNS cancers in vitro” (1994).
